From ChEMBL document CHEMBL1124173, “Enantiomers of 7-(2,3-epoxypropoxy)actinomycin D as dual-action DNA-acting antitumor agents” (J Med Chem, 1988)

Key:
Format in all cases: functional, Mus musculus
P388/ADR [1] = assay: Antitumor activity measured as Median survival time in days against P388/ADR cells in ip implanted CDF1 mice, qd 1-9
How it was run: (§1)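 P388/ADR leukemia, a P388/S subline made resistant to intercalators, implanted ip in CDF1 mice. Drug given ip daily on days 1-9 at optimal dose. Read-out is median survival time of tumor-bearing mice and %ILS of treated dying animals versus controls. Survivors beyond 60 days are counted; 10 mice per group.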

P388/ADR [2] = assay: Antitumor activity measured as %ILS against P388/ADR cells in ip implanted CDF1 mice, qd 1-9; how it was run: as §1
P388/ADR [3] = assay: Antitumor activity against P388/ADR cells in ip implanted CDF1 mice, qd 1-9 measured as optimal dose
How it was run: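 P388/ADR leukemia implanted ip in CDF1 mice; drugs given ip once daily on days 1-9. Optimal dose recorded alongside median survival time and % increase in median life span of treated dying mice versus controls; survivors counted as >60-day survivors per group of 10.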

CO[C@@]12[C@H](COC(N)=O)C3=C(C(=O)C(C)=C(N)C3=O)N1C[C@@H]1N[C@@H]12 [MITOMYCIN]
MST (P388/ADR [1]): 45 days
ILS (P388/ADR [2]): 400%
Dose (P388/ADR [3]): 1 mg/kg
